Measured values published in ChEMBL document CHEMBL1153469, “Antimicrobial and immunomodulatory properties of prenylated xanthones from twigs of Garcinia staudtii” (Bioorg Med Chem, 2009).
Values after ≈ are worked out from the molar mass of the structure shown.

Experiments:
[1] = tested on: PBMC; assay: Immunomodulatory activity in human PBMC assessed as phytohemagglutinin-stimulated IL2 release at 0.5 to 16 ug/mL after 18 hrs by ELISA; assay type: functional
Method in brief: (§1)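 Donor PBMCs were Ficoll-isolated and cultured in RPMI-1640 with 10% AB human serum, at 10^5 cells/well, with or without PHA 1.25 µg/mL. Compounds were tested at 16, 4, 1 and 0.5 µg/mL for 18 h at 37 °C in 5% CO2. Supernatants were cleared by 1000g centrifugation at 4 °C. IL-2, IL-4 and IFN-γ were measured by ELISA kit.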

[2] = tested on: Neutrophil; assay: Immunomodulatory activity in polymorphoneutrophils assessed as suppression of phagocytosis activity at 3.1 ug/mL after 30 mins by luminol-enhanced chemiluminescence assay
[3] = tested on: PBMC; assay: Immunomodulatory activity in human PBMC assessed as inhibition of phytohemagglutinin-stimulated IL2 release after 18 hrs by ELISA; assay type: functional, cell-based; method in brief: as §1
[4] = tested on: PBMC; assay: Immunomodulatory activity in human PBMC assessed as phytohemagglutinin-stimulated IL4 release at 0.5 to 16 ug/mL after 18 hrs by ELISA; assay type: functional; method in brief: as §1
[5] = Immunomodulatory activity in MNC assessed as suppression of phagocytosis activity at 3.1 ug/mL after 30 mins by luminol-enhanced chemiluminescence assay
[6] = Cytotoxicity against MDBK cells at 50 ug/mL after 72 hrs by MTT assay; assay type: cell-based, Bos taurus; conditions: cattle
Method in brief: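 MDBK adherent cells at 2 × 10^5 cells/mL were exposed to serial compound dilutions (0.195–50 µg/mL), with viability examined after 72 h. MTT (2 mg/mL) was added for 2–3 h at 37 °C. Cells were washed with PBS and the formazan dissolved in DMSO, with 15 min agitation at 37 °C. Absorbance was read at 540 nm, and viability was taken as the OD ratio to control.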

[7] = Cytotoxicity against polymorphoneutrophils at 3.1 to 50 ug/mL; assay type: cell-based; conditions: neutrophil
[8] = tested on: Neutrophil; assay: Immunomodulatory activity in polymorphoneutrophils assessed as suppression of phagocytosis activity 30 mins by luminol-enhanced chemiluminescence assay; assay type: functional, cell-based
Method in brief: (§2)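 Luminol-enhanced chemiluminescence was run on neutrophils (1 × 10^7) or monocytes (1 × 10^6) in HBSS with Ca/Mg. Cells were preincubated 30 min with compound (3.1–50 µg/mL), then zymosan (20 mg/mL stock) and luminol (7 × 10^-5 M stock) were added, to 0.2 mL final. HBSS alone served as control. Fifty luminometer scans were taken at 30 s intervals, with readings expressed relative to untreated control.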

[9] = Cytotoxicity against MNC at 3.1 to 50 ug/mL
[10] = Immunomodulatory activity in MNC assessed as suppression of phagocytosis activity after 30 mins by luminol-enhanced chemiluminescence assay; assay type: functional; method in brief: as §2
[11] = tested on: PBMC; assay: cells; conditions: Homo sapiens
[12] = tested on: PBMC; assay: Immunomodulatory activity in human PBMC assessed as inhibition of phytohemagglutinin-stimulated IL4 release at 1 ug/mL after 18 hrs; assay type: functional; method in brief: as §1
[13] = tested on: PBMC; assay: Immunomodulatory activity in human PBMC assessed as inhibition of phytohemagglutinin-stimulated IL4 release after 18 hrs by ELISA; assay type: functional, cell-based; method in brief: as §1
[14] = tested on: Neutrophil; assay: Immunomodulatory activity in polymorphoneutrophils assessed as inhibition of fMLP-induced cellular chemotaxis at 2.5 to 25 ug/mL after 1 hr using hematoxylin staining by light microscopy; assay type: functional
Method in brief: (§3)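 PMN chemotaxis was measured in a modified Boyden chamber. fMLP (10^-8 M) was placed in the lower well, separated by a cellulose filter (2 µm pores). 5 × 10^4 cells in HBSS with Ca/Mg went in the upper well, with compounds at 2.5, 5 or 25 µg/mL, in duplicate. The DMSO:HBSS (1:1) buffer served as control. After 60 min at 37 °C in CO2, cells in the filter were hematoxylin-stained and migration distance was measured in five random fields.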

[15] = tested on: PBMC; assay: Immunomodulatory activity in human PBMC assessed as inhibition of phytohemagglutinin-stimulated IFN-gamma release at 0.5 ug/mL after 18 hrs by ELISA; assay type: functional; method in brief: as §1
[16] = tested on: PBMC; assay: Immunomodulatory activity in human PBMC assessed as phytohemagglutinin-stimulated IFN-gamma release at 0.5 to 16 ug/mL after 18 hrs by ELISA; assay type: functional; method in brief: as §1
[17] = tested on: PBMC; assay: Immunomodulatory activity in human PBMC assessed as inhibition of phytohemagglutinin-stimulated IL2 release at 0.5 ug/mL after 18 hrs by ELISA; assay type: functional; method in brief: as §1
[18] = tested on: PBMC; assay: Immunomodulatory activity in human PBMC assessed as inhibition of phytohemagglutinin-stimulated IFN-gamma release after 18 hrs by ELISA; assay type: functional, cell-based; method in brief: as §1
[19] = tested on: PBMC; assay: Immunomodulatory activity in human PBMC assessed as inhibition of phytohemagglutinin-induced T-cell proliferation at 12.5 ug/mL after 72 hrs by [3H]thymidine incorporation assay; assay type: functional
Method in brief: (§4)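 PBMCs were isolated from heparinized venous blood of a healthy adult donor by Ficoll–Hypaque gradient. Cells at 5 × 10^5 cells/mL were stimulated with PHA 5 µg/mL, with compounds at 3.1–100 µg/mL final, in triplicate. Incubation was 72 h at 37 °C in 5% CO2, then a 0.5 µCi/well [3H]thymidine pulse for 18 h further. Incorporation was counted by liquid scintillation as mean CPM.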

[20] = tested on: Neutrophil; assay: Immunomodulatory activity in polymorphoneutrophils assessed as inhibition of fMLP-induced cellular chemotaxis at 2.5 ug/mL pre-incubated 1 hr before fMLP challenge measured after 1 hr using hematoxylin staining by light microscopy; assay type: functional; method in brief: as §3
[21] = tested on: Neutrophil; assay: Immunomodulatory activity in polymorphoneutrophils assessed as inhibition of fMLP-induced cellular chemotaxis at 5 ug/mL pre-incubated 1 hr before fMLP challenge measured after 1 hr using hematoxylin staining by light microscopy; assay type: functional; method in brief: as §3
[22] = tested on: Neutrophil; assay: Immunomodulatory activity in polymorphoneutrophils assessed as inhibition of fMLP-induced cellular chemotaxis at 25 ug/mL after 1 hr using hematoxylin staining by light microscopy; assay type: functional; method in brief: as §3
[23] = tested on: PBMC; assay: Immunomodulatory activity in human PBMC assessed as inhibition of phytohemagglutinin-induced T-cell proliferation at 6.125 ug/mL after 72 hrs by [3H]thymidine incorporation assay; assay type: functional; method in brief: as §4
[24] = Immunomodulatory activity in MNC assessed as inhibition of reactive oxygen species release at 25 ug/mL after 30 mins by luminol-enhanced chemiluminescence assay; assay type: functional; design: scale not given: the % may be the effect or the level left; method in brief: as §2
[25] = tested on: PBMC; assay: Immunomodulatory activity in human PBMC assessed as inhibition of phytohemagglutinin-induced T-cell proliferation at 3.1 ug/mL after 72 hrs by [3H]thymidine incorporation assay; assay type: functional; method in brief: as §4
[26] = Immunomodulatory activity in MNC assessed as inhibition of reactive oxygen species release at 50 ug/mL after 30 mins by luminol-enhanced chemiluminescence assay; assay type: functional; design: scale not given: the % may be the effect or the level left; method in brief: as §2
[27] = Immunomodulatory activity in MNC assessed as stimulation of reactive oxygen species release at 3.1 ug/mL after 30 mins by luminol-enhanced chemiluminescence assay; assay type: functional; method in brief: as §2

| SMILES | Activity [1] | inhibition [3] | Activity [4] | Activity [6] | Activity [7] | Activity [8] | Activity [9] | Activity [10] | IC50 [11] | inhibition [13] | inhibition (INH) [14] | Activity [16] | inhibition [18] | inhibition at 12.5 µg/mL [19] | further results |
| --- | --- | --- | --- | --- | --- | --- | --- | --- | --- | --- | --- | --- | --- | --- | --- |
| CC(C)=CCc1c(O)c(CC=C(C)C)c2oc3c(O)cc(O)cc3c(=O)c2c1O [STAUDTIIXANTHONE A] | 528.5 pg/mL | Dose-dependent effect | 120.5 pg/mL | Non-toxic | Non-toxic | Dose-dependent effect | Non-toxic | Dose-dependent effect | 6.2 µg/mL (≈ 15.6 µM) | Dose-dependent effect | 27% | 4033.7 pg/mL | Dose-dependent effect | 94.3% | Activity [2]: 73%; Activity [5]: 73%; inhibition at 1 µg/mL [12]: 88.1%; inhibition at 0.5 µg/mL [15]: 62.5%; inhibition at 0.5 µg/mL [17]: 68.2% |
| CC(C)=CCc1c2c(c(O)c3c(=O)c4cc(O)cc(O)c4oc13)C=CC(C)(C)O2 [STAUDTIIXANTHONE B] | 528.5 pg/mL | Dose-dependent effect | 120.5 pg/mL | Non-toxic | Non-toxic | Dose-dependent effect | Non-toxic | Dose-dependent effect | 6.4 µg/mL (≈ 16.2 µM) | Dose-dependent effect | 27% | 4033.7 pg/mL | Dose-dependent effect | 97.1% | – |
| CC(C)=CCc1c2c(c3oc4c(O)cc(O)cc4c(=O)c3c1O)C=CC(C)(C)O2 [STAUDTIIXANTHONE C] | 528.5 pg/mL | Dose-dependent effect | 120.5 pg/mL | Non-toxic | Non-toxic | Dose-dependent effect | Non-toxic | Dose-dependent effect | 12.7 µg/mL (≈ 32.2 µM) | Dose-dependent effect | 27% | 4033.7 pg/mL | Dose-dependent effect | – | inhibition at 2.5 µg/mL [20]: 36.4%; inhibition at 5 µg/mL [21]: 42.2%; inhibition at 25 µg/mL [22]: 46% |
| COc1cc2oc3c4c(cc(O)c3c(=O)c2c2c1OC(C)(C)CC2)OC(C)(C)CC4 [STAUDTIIXANTHONE D] | 528.5 pg/mL | – | 120.5 pg/mL | Non-toxic | Non-toxic | Dose-dependent effect | Non-toxic | Dose-dependent effect | 3.7 µg/mL (≈ 9.01 µM) | – | 27% | 4033.7 pg/mL | – | – | inhibition at 6.125 µg/mL [23]: 70.4%; Activity [24]: 59%; inhibition at 3.1 µg/mL [25]: 44.9%; Activity [26]: 70%; Activity [27]: 24% |
